Reference: ChEMBL document CHEMBL2401628, “Low toxicity and unprecedented anti-osteoclast activity of a simple sulfur-containing gem-bisphosphonate: a comparative study” (Eur J Med Chem, 2013)
Calls of active or inactive are those of the source. The calls are words filed in the database; no cut-off is given here.

Tests used:
Osteoclast [1] = test: Inhibition of human osteoclast-mediated type 1 bone collagen degradation assessed as release of europium-labeled collagen fragments at 10 uM after 7 days by time-resolved fluorescence assay; format: functional, cell-based
Method in brief: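 Adherent monocytes from Ficoll-isolated peripheral blood of healthy donors were seeded on human type I bone collagen and differentiated in osteoclast medium for 7 days. They were then exposed to three drug concentrations until day 14. Supernatant was mixed with fluorophore-releasing reagent and Europium-labelled fragments were read by time-resolved fluorescence (ex 340, em 615 nm). Values are the RFU ratio of treated to untreated osteoclasts, from 2 donors in quadruplicate.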

Osteoclast [2] = test: Inhibition of human osteoclast-mediated type 1 bone collagen degradation assessed as release of europium-labeled collagen fragments at 0.1 uM after 7 days by time-resolved fluorescence assay; format: functional, cell-based
Method in brief: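 Mononuclear cells were seeded on Europium-labelled human type I collagen and cultured 7 days in differentiation medium, then drug was added; total culture time was 14 days. Released fragments in supernatant were measured by time-resolved fluorescence (excitation 340 nm, emission 615 nm). Result is the RFU ratio of treated to untreated osteoclasts, quadruplicate wells, 2 donors.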

PBMC = test: Antiosteoclast activity in human PBMC assessed as reduction of osteoclasts formation by measuring TRAcP positive multinucleated cells at 10 uM after 7 days; format: functional, cell-based
Method in brief: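 Blood mononuclear cells from healthy donors, adhered 1 h, then cultured 7 days in osteoclast differentiation medium with drug added from the start. Cells were fixed in 3% paraformaldehyde/2% sucrose, permeabilized in 0.5% Triton, and stained for TRAcP for 60 min at 37 °C. TRAcP-positive multinucleated cells were counted as % of untreated differentiated cultures, duplicate wells, 4 cultures from 2 donors.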

L929 [3] = test: Cytotoxicity against mouse L929 cells assessed as reduction of cell viability after 72 hrs by neutral-red uptake assay; format: cell-based; conditions: l929, 72 h
Method in brief: (§1)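 Mouse L929 fibroblasts in DMEM with 10% FCS, seeded 0.8 × 10³ cells/well and allowed to adhere 24 h. They were then exposed to serial dilutions of compound (stocks 10 mM in PBS pH 7.4) for 72 h; untreated medium served as negative control. Cells took up 0.4% neutral red diluted 1:80 for 2 h at 37 °C, and dye was extracted in 50% ethanol/1% acetic acid and read at 540 nm. Result is the OD ratio of treated to negative control, triplicate wells, 5 experiments.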

Osteoclast [4] = test: Proapoptotic activity in human osteoclasts at 10 uM after 7 days using Hoechst 33258 staining; format: functional, cell-based
Method in brief: (§2)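 Blood mononuclear cells from donors were differentiated into osteoclasts for 7 days, then exposed to drug for a further 7 days. After fixing, cells were stained with phalloidin-TRITC 0.3 mg/mL plus Hoechst 33258 for 30 min at room temperature. Multinucleated F-actin-ring cells with apoptotic nuclear bodies were counted over the whole well as % of all multinucleated cells, duplicate wells, 4 cultures from 2 donors.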

Osteoclast [5] = test: Induction of apoptosis in human osteoclasts at 100 uM after 7 days using Hoechst 33258 staining; format: functional, cell-based; method in brief: as §2
Hydroxyapatite = test: Binding affinity to hydroxyapatite at 0.07 mmol up to 120 hrs by 31P NMR-spectroscopy relative to H3PO4
L929 [6] = test: Cytotoxicity against mouse L929 cells assessed as reduction of cell viability at 10 to 100 uM after 72 hrs by neutral-red uptake assay; format: cell-based; conditions: l929, 72 h; method in brief: as §1
L929 [7] = test: Cytotoxicity against mouse L929 cells assessed as reduction of cell viability at 100 uM after 72 hrs by neutral-red uptake assay; format: cell-based; conditions: l929, 72 h; method in brief: as §1

SMILES | inhibition (Osteoclast [1]) | inhibition (Osteoclast [2]) | inhibition (PBMC) | Activity (L929 [3]) | Activity (Osteoclast [4]) | Activity (Osteoclast [5]) | Activity (Hydroxyapatite) | Activity (L929 [6]) | Activity (L929 [7])
O=P(O)(O)C(CNc1ccccn1)P(=O)(O)O | Active | Active | Active | Dose-dependent effect | Active | Active | 94% |  | 
O=P(O)(O)C(CN1CCOCC1)P(=O)(O)O |  |  | Active |  |  |  | 65% | Toxic | Toxic
O=P(O)(O)C(CSc1ccccc1)P(=O)(O)O |  |  | inactive |  |  |  | 34% | Toxic | Toxic
O=P(O)(O)C(CNc1ccccc1)P(=O)(O)O |  |  | Active |  |  |  | 66% | Toxic | Toxic
NCCC(O)(P(=O)(O)O)P(=O)(O)O [PAMIDRONIC ACID] |  | inactive | Active | Dose-dependent effect | inactive | Active |  |  | 
O=P(O)(O)C(O)(Cn1ccnc1)P(=O)(O)O |  |  |  |  |  |  | 82% |  | 
O=P(O)(O)C(CSCCO)P(=O)(O)O | Active | inactive | Active |  | Active | Active | 70% | Toxic | Toxic
